Experimental data: ChEMBL document CHEMBL3351736, “A promising camptothecin derivative: Semisynthesis, antitumor activity and intestinal permeability” (Eur J Med Chem, 2014)
The source made the active and inactive calls. The calls are words filed in the database; no cut-off is given here.

Experiments:
HeLa [1] = experiment: Cytotoxicity against human HeLa cells after 24 hrs by MTT assay; format: functional, cell-based
Method in brief: (§1)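 Cells seeded at 25000 per well and held 24 h at 37 °C in 5% CO2. Medium was then renewed and compounds added at increasing concentrations (DMSO 0.1%, or water for topotecan) for 24 h. MTT solution (5 mg/mL) was added for 3 h at 37 °C, then absorbance read at 570 nm, corrected at 630 nm. IC50 in µM.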

[2] = Cytotoxicity against human Caco2 cells after 24 hrs by MTT assay; format: functional, cell-based; conditions: Caco-2, 24 h
A-375 [3] = experiment: Cytotoxicity against human A375 cells after 24 hrs by MTT assay; format: functional, cell-based; conditions: A-375, 24 h; method in brief: as §1
Jurkat = experiment: Cytotoxicity against human Jurkat cells after 24 hrs by MTT assay; format: functional, cell-based; method in brief: as §1
Caco-2 [4] = experiment: Induction of apoptosis in human Caco2 cells assessed as vital cells at 0.5 uM after 24 hrs by Annexin V/propidium iodide staining-based flow cytometric analysis (reference value: 96.67 +/- 1.02%); format: functional
Caco-2 [5] = experiment: Induction of apoptosis in human Caco2 cells assessed as vital cells at 0.05 uM after 48 hrs by Annexin V/propidium iodide staining-based flow cytometric analysis (reference value: 96.67 +/- 1.02%); format: functional
Caco-2 [6] = experiment: Induction of apoptosis in human Caco2 cells assessed as vital cells at 0.5 uM after 48 hrs by Annexin V/propidium iodide staining-based flow cytometric analysis (reference value: 96.67 +/- 1.02%); format: functional
Caco-2 [7] = experiment: Induction of apoptosis in human Caco2 cells assessed as early apoptotic cells at 0.05 uM after 24 hrs by Annexin V/propidium iodide staining-based flow cytometric analysis (reference value: 0.72 +/- 0.03%); format: functional
Caco-2 [8] = experiment: Induction of apoptosis in human Caco2 cells assessed as early apoptotic cells at 0.5 uM after 24 hrs by Annexin V/propidium iodide staining-based flow cytometric analysis (reference value: 0.72 +/- 0.03%); format: functional
Caco-2 [9] = experiment: Induction of apoptosis in human Caco2 cells assessed as early apoptotic cells at 0.05 uM after 48 hrs by Annexin V/propidium iodide staining-based flow cytometric analysis (reference value: 0.72 +/- 0.03%); format: functional
Caco-2 [10] = experiment: Induction of apoptosis in human Caco2 cells assessed as early apoptotic cells at 0.5 uM after 48 hrs by Annexin V/propidium iodide staining-based flow cytometric analysis (reference value: 0.72 +/- 0.03%); format: functional
Caco-2 [11] = experiment: Induction of apoptosis in human Caco2 cells assessed as late apoptotic cells at 0.5 uM after 24 hrs by Annexin V/propidium iodide staining-based flow cytometric analysis (reference value: 2.20 +/- 0.77%); format: functional
Caco-2 [12] = experiment: Induction of apoptosis in human Caco2 cells assessed as late apoptotic cells at 0.05 uM after 48 hrs by Annexin V/propidium iodide staining-based flow cytometric analysis (reference value: 2.20 +/- 0.77%); format: functional
Caco-2 [13] = experiment: Induction of apoptosis in human Caco2 cells assessed as late apoptotic cells at 0.5 uM after 48 hrs by Annexin V/propidium iodide staining-based flow cytometric analysis (reference value: 2.20 +/- 0.77%); format: functional
Caco-2 [14] = experiment: Induction of apoptosis in human Caco2 cells assessed as necrotic cells at 0.05 uM after 24 hrs by Annexin V/propidium iodide staining-based flow cytometric analysis (reference value: 0.41 +/- 0.02%); format: functional
Caco-2 [15] = experiment: Induction of apoptosis in human Caco2 cells assessed as necrotic cells at 0.05 uM after 48 hrs by Annexin V/propidium iodide staining-based flow cytometric analysis (reference value: 0.41 +/- 0.02%); format: functional
HeLa [16] = experiment: Induction of apoptosis in human HeLa cells assessed as inhibition of DNA synthesis at 0.8 to 1.6 uM after 24 hrs by BrdU staining-based ELISA; format: functional, cell-based
Method in brief: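 BrdU colorimetric cell proliferation ELISA. Cells seeded at 25,000 per well, compounds added 24 h after seeding and incubated 24 h. Cells fixed and the immunoassay run per kit. Absorbance read at 370-492 nm over 3 intervals of 5 min; absorbance difference proportional to BrdU incorporation. Mean of three separate experiments in triplicate, compared with untreated control.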

HeLa [17] = experiment: Induction of apoptosis in human HeLa cells assessed as inhibition of DNA synthesis after 24 hrs by BrdU staining-based ELISA; format: functional, cell-based
Method in brief: (§2)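 Cells seeded at 25,000/well; compounds added 24 h after seeding at a range of concentrations and incubated 24 h. Cells fixed, then colorimetric BrdU-incorporation ELISA. Absorbance read at 370-492 nm over 3 intervals of 5 min. Mean of three separate experiments with triplicate samples.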

MDA-MB-231 [18] = experiment: Induction of apoptosis in human MDA-MB-231 cells assessed as inhibition of DNA synthesis after 24 hrs by BrdU staining-based ELISA; format: functional, cell-based; method in brief: as §2
A-375 [19] = experiment: Induction of apoptosis in human A375 cells assessed as p53 phosphorylation at Ser15 by Western blotting analysis; format: functional, cell-based
Method in brief: (§3)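 Cells treated 24 h. About 10^6 cells lysed on ice 15 min in Hepes pH 7.4/Triton X-100 buffer with phosphatase and protease inhibitors, then spun 13,000 × g. 30 µg protein run on 12% SDS-PAGE and blotted to nitrocellulose. Primary anti-phospho-p53 (Ser15) and anti-p53 at 1:1000 for 2 h at room temperature, then HRP secondary and ECL densitometry. Results referred to untreated control.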

MDA-MB-231 [20] = experiment: Induction of apoptosis in human MDA-MB-231 cells assessed as p53 phosphorylation at Ser15 by Western blotting analysis; format: functional, cell-based; method in brief: as §3
[21] = Permeability from apical to basolateral side in human Caco2 cells at 10 to 50 uM after 15 to 90 mins by HPLC analysis; format: ADME, cell-based; conditions: caco-2, 50 µM
Method in brief: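 Caco-2 cells seeded at 400,000 per polycarbonate transwell insert (0.4 μm pore) and grown in DMEM for 19-22 days to confluence at 37°C, 5% CO2. TEER checked before and after each run. Compound in donor chamber, buffer in receiver. Run at 37°C with 50 rpm orbital shaking. Receiver sampled at 15, 30, 60 and 90 min with buffer replacement; donor sampled at start and end. HPLC quantitation; three independent experiments.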

Small intestine = experiment: Effective permeability in Wistar rat small intestine assessed as absorption rate coefficient at 50 uM measured after 5 mins in every 5 min interval up to 30 mins; format: ADME, tissue-based
Method in brief: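 Male Wistar rats fasted 2 h with water available, then anaesthetised with diazepam (1.67 mg/kg), ketamine (50 mg/kg) and atropine (1 mg/kg) and kept at 37°C on a heated surface. In situ intestinal perfusion. Perfusate sampled from 5 min at 5 min intervals up to 30 min. Absorption rate constant (Ka) and Peff derived.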

[22] = Efflux ratio of effective permeability from basolateral to apical side over apical to basolateral side in human Caco2 cells at 10 to 50 uM after 15 to 90 mins by HPLC analysis; format: ADME, cell-based; conditions: Caco-2
Method in brief: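 Caco-2 monolayers (400,000 cells per polycarbonate transwell insert, 0.4 µm pores) grown in DMEM for 19-22 days at 37 °C and 5% CO2. TEER was checked before and after each run. Compound was placed on the donor side and buffer on the receiver side, in both apical-to-basal and basal-to-apical directions, at 37 °C with 50 rpm orbital shaking. Receiver samples were taken at 15, 30, 60 and 90 min with buffer replaced, and donor samples at start and end. Analysis was by HPLC; three independent experiments.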

## CC[C@@]1(O)C(=O)OCc2c1cc1n(c2=O)Cc2cc3c(CN(C)C)c(O)ccc3nc2-1.Cl [TOPOTECAN HYDROCHLORIDE]
HeLa [1]
  IC50: 0.38 µM
[2]
  IC50: 0.119 µM
A-375 [3]
  IC50: 0.162 µM
Jurkat
  IC50: 0.127 µM
Caco-2 [4]
  Activity: 53.08%
Caco-2 [5]
  Activity: 45.2%
Caco-2 [6]
  Activity: 38.26%
Caco-2 [7]
  Activity: 5.42%
Caco-2 [8]
  Activity: 4.4%
Caco-2 [9]
  Activity: 2.36%
Caco-2 [10]
  Activity: 5.74%
Caco-2 [11]
  Activity: 33.98%
Caco-2 [12]
  Activity: 48.06%
Caco-2 [13]
  Activity: 53.12%
Caco-2 [14]
  Activity: 3.64%
Caco-2 [15]
  Activity: 2.36%
HeLa [16]
  Activity: Active
HeLa [17]
  inhibition: Dose-dependent effect
MDA-MB-231 [18]
  inhibition: Dose-dependent effect
A-375 [19]
  Activity: Active
MDA-MB-231 [20]
  Activity: Active
[21]
  permeability: permeable
Small intestine
  Ka: 2.25 h⁻¹
[22]
  efflux ratio at up to 50 µM: > 1
